The values that follow come from ChEMBL document CHEMBL1140543, “Biphenyls as potent vitronectin receptor antagonists. Part 3: Squaric acid amides” (Bioorg Med Chem Lett, 2007).

The target in data set [1] is T1, Integrin alpha-V/beta-3 (Homo sapiens, UniProt P05106+P06756). The data set can be described thus: Binding affinity to integrin alpha-v-beta-3 receptor. In kind it is protein-complex assay.
Target sequence in this assay (P05106 27-788 limits assumed): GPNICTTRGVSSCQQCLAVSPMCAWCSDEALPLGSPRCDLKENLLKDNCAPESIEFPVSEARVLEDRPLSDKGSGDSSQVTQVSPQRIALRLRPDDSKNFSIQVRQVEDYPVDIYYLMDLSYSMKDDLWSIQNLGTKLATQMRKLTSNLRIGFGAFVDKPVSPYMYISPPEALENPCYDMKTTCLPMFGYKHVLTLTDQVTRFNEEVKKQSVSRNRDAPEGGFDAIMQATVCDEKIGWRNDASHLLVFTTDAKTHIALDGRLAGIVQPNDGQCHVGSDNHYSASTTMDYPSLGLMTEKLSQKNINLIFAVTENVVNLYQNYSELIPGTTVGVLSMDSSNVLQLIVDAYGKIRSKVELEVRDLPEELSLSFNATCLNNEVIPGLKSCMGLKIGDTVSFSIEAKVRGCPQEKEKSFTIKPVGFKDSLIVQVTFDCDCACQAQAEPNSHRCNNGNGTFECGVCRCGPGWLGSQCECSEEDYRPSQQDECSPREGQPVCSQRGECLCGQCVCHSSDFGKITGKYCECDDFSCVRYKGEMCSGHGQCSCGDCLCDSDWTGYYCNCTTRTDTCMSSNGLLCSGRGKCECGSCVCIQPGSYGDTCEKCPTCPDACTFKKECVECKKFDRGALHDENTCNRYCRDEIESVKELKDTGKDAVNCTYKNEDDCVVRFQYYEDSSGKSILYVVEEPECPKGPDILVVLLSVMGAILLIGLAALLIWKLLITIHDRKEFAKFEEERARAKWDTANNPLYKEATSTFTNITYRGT
Target sequence in this assay (P06756 31-889 limits assumed): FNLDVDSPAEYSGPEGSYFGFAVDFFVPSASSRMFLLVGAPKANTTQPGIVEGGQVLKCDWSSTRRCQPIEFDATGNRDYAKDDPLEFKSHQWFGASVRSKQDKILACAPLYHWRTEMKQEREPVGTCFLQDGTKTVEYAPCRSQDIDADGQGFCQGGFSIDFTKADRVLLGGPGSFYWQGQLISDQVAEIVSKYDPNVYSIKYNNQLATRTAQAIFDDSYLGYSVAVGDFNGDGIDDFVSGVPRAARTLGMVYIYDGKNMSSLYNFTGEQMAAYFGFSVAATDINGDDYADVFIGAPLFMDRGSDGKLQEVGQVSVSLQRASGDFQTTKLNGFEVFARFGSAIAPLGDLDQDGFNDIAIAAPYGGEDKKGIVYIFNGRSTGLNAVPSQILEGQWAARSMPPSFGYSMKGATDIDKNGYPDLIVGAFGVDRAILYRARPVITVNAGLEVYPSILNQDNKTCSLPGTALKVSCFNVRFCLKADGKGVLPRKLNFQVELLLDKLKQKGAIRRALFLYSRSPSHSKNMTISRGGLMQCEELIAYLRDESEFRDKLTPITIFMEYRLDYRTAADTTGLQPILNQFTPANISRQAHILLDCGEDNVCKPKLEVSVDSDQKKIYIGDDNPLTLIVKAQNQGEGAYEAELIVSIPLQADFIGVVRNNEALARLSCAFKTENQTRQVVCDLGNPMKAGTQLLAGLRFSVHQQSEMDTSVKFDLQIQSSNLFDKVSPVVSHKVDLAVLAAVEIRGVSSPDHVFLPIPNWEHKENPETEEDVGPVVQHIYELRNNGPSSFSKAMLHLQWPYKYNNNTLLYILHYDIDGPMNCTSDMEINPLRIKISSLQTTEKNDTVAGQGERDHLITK
Target sequence in this assay (P06756 891-1048 limits assumed): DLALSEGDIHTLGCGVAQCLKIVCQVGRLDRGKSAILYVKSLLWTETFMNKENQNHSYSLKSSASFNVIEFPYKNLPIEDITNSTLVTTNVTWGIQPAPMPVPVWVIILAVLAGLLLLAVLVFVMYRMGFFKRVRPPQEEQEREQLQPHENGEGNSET
Data set [2] addresses Integrin alpha-IIb/beta-3 (Homo sapiens, UniProt P05106+P08514). Nature of the data set: Binding affinity to GP2b3a receptor. In kind it is protein-complex assay.
Data set [3] concerns the target T1, Integrin alpha-V/beta-3. The data set can be described thus: Antagonist activity at human integrin alpha-v-beta-3 receptor expressed in HEK293 cells. In kind it is functional, cell-based. The method in brief:
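HEK 293 cells transfected with human αvβ3 were used. Inhibition of the adhesion of purified human vitronectin to these cells gave the cellular αvβ3 affinity.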

Data set [4] in a line: Inhibition of smooth muscle cell migration. In kind it is functional, Homo sapiens.
Another data set has as its target Albumin (Homo sapiens, UniProt P02768). Nature of the data set: Binding affinity to human serum albumin by equilibrium dialysis.
In another data set the test system is Liver microsomes. Nature of the data set: Clearance in rat liver microsomes. Type of data set: ADME, Microsome.

Sequence of Albumin (P02768 whole entry): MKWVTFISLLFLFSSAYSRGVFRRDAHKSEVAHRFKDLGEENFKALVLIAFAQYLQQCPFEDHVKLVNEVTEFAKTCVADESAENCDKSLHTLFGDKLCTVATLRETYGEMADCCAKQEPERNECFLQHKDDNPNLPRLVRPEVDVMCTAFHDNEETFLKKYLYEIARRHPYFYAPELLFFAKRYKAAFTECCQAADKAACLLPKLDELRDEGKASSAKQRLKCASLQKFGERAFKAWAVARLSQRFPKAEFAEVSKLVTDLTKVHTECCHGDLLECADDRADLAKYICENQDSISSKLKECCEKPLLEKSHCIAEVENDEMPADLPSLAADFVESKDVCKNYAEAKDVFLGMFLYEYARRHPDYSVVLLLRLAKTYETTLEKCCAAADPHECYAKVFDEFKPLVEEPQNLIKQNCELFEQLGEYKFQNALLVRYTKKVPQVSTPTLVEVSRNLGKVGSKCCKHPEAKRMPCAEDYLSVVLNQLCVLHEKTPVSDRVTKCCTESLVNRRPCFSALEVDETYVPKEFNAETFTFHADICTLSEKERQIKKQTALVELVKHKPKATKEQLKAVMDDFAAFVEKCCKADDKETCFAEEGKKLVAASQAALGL
Sequence of Integrin alpha-IIb/beta-3 (P05106 27-788 limits assumed): as the sequence (P05106 27-788 limits assumed) above
Sequence of Integrin alpha-IIb/beta-3 (P08514 32-887 limits assumed): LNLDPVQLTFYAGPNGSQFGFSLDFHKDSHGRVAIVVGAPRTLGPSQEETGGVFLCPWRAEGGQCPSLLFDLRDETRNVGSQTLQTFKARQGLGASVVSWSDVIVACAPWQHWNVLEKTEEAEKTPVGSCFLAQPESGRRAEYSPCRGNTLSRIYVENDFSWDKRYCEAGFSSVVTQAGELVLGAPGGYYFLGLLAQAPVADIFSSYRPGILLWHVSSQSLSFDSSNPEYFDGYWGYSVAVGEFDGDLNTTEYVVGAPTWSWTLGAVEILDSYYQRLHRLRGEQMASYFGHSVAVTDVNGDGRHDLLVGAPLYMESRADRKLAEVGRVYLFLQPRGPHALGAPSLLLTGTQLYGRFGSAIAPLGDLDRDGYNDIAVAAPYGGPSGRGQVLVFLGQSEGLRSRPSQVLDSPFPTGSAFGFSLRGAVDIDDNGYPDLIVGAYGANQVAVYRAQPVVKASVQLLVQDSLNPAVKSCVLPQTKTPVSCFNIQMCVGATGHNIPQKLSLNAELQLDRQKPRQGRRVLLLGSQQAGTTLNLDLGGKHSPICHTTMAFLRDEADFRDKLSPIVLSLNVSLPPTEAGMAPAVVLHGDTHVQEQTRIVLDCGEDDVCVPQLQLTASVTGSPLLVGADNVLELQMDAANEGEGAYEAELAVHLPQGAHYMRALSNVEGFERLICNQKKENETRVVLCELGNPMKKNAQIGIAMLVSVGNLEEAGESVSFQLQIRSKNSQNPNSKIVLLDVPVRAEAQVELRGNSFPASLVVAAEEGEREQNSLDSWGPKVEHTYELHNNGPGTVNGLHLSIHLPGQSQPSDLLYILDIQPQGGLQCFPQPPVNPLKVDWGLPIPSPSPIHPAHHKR
Sequence of Integrin alpha-IIb/beta-3 (P08514 891-1039 limits assumed): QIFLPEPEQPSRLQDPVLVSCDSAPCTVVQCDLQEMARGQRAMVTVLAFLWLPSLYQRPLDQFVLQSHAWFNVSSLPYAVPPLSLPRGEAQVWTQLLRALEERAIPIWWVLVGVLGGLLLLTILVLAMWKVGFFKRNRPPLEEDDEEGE

As for `Cc1cc(C)c(S(=O)(=O)N[C@@H](Cc2ccc(-c3cccc(NC(=O)c4ccc[nH]4)c3)cc2)C(=O)O)c(C)c1`, the Ki at Integrin alpha-V/beta-3 [1] is 33 nM.
In turn, `Cc1cc(C)c(S(=O)(=O)N[C@@H](Cc2ccc(-c3cccc(NC(=O)NC4CC4)c3)cc2)C(=O)O)c(C)c1` gave a Ki in data set [2] of 128 nM. Besides, the Activity at Integrin alpha-V/beta-3 [3] was 85 nM; in data set [4], 390 nM. Moreover, on Albumin, binding was characterised by a dissociation constant (Kd) of 740 nM.
As for `Cc1cc(C)c(S(=O)(=O)N[C@@H](Cc2ccc(-c3cccc(NC(=O)c4ncc[nH]4)c3)cc2)C(=O)O)c(C)c1`, the affinity on Integrin alpha-V/beta-3 [1], expressed as Ki, was 1 nM.
On to `Cc1cc(C)c(S(=O)(=O)N[C@@H](Cc2ccc(-c3cccc(NC(=O)c4cccnc4)c3)cc2)C(=O)O)c(C)c1`, for which affinity at Integrin alpha-V/beta-3 [1] was put at a Ki of 400 nM.
The same measure, in the same setting: for `Cc1cc(C)c(S(=O)(=O)N[C@@H](Cc2ccc(-c3cccc(Nc4n[s+]([O-])nc4NC4CC4)c3)cc2)C(=O)O)c(C)c1` (some centres not stated) the value was 18 nM.
As for `CS(=O)(=O)N[C@@H](Cc1ccc(-c2cccc(Nc3c(NC4CC4)c(=O)c3=O)c2)cc1)C(=O)O`, at Integrin alpha-V/beta-3 [1], the Ki was 10 nM.
On the same count and under the same terms, next, `Cc1cc(C)c(S(=O)(=O)N[C@@H](Cc2ccc(-c3cccc(NC4=NCCN4)c3)cc2)C(=O)O)c(C)c1`: 1.3 nM; `Cc1cc(C)c(S(=O)(=O)N[C@@H](Cc2ccc(-c3cccc(Nc4c(NCc5ccccn5)c(=O)c4=O)c3)cc2)C(=O)O)c(C)c1`: 11 nM; `Cc1cc(C)c(S(=O)(=O)N[C@@H](Cc2ccc(-c3cccc(NC(=O)c4ccccn4)c3)cc2)C(=O)O)c(C)c1`: more than 2000 nM.
Same read-out and setting: for `Cc1cc(C)c(S(=O)(=O)N[C@@H](Cc2ccc(-c3cccc(NC(=O)c4ccncc4)c3)cc2)C(=O)O)c(C)c1` the value was 700 nM.
Still for that read-out and setting: for `Cc1cc(C)c(S(=O)(=O)N[C@@H](Cc2ccc(-c3cccc(Nc4c(NCc5ccccc5)c(=O)c4=O)c3)cc2)C(=O)O)c(C)c1` the value was 25 nM.
Turning to `CC1(C)C2CC[C@]1(S(=O)(=O)N[C@@H](Cc1ccc(-c3cccc(Nc4c(NC5CC5)c(=O)c4=O)c3)cc1)C(=O)O)C(=O)C2`, the Ki on Integrin alpha-V/beta-3 [1] was determined as 0.1 nM.
In the case of `Cc1cc(C)c(S(=O)(=O)N[C@@H](Cc2ccc(-c3cccc(Nc4c(NC5CC5)c(=O)c4=O)c3)cc2)C(=O)O)c(C)c1`, the Ki on Integrin alpha-V/beta-3 [1] stood at 0.5 nM; in data set [2] it was 47 nM. The figures for the Activity (on Integrin alpha-V/beta-3 [3]; in data set [4]) were 13 nM and 10 nM, respectively. The Kd at Albumin came to 420 nM. Also, the CL with Liver microsomes came out at 65 mL/min/kg.
Regarding `Cc1cc(C)c(S(=O)(=O)N[C@@H](Cc2ccc(-c3cccc(NC(=O)c4ccco4)c3)cc2)C(=O)O)c(C)c1`, the affinity on Integrin alpha-V/beta-3 [1], expressed as Ki, was 650 nM.
